Measured values collected from several papers.
Compare with care: the assays were run in different laboratories.
HTR2B: 5-hydroxytryptamine receptor 2B (HTR2B, Homo sapiens, UniProt P41595)

For `[2H]c1c([2H])c([C@]2([2H])CCCN2C(=O)C(C)(C)Oc2ccc3cn[nH]c3c2)c([2H])c([2H])c1C([2H])([2H])[2H]`, the remaining binding was 86% (Serine/threonine-protein kinase DCLK3 (DCLK3, Homo sapiens, UniProt Q9C098); binding; competition with immobilised ligand; 1 µM).
The Emax of `CC[C@H](C)[C@H](NC(=O)[C@H](CO)NC(=O)[C@H](Cc1ccc(O)cc1)NC(=O)[C@H](CC(=O)O)NC(=O)[C@H](CO)NC(=O)[C@@H](NC(=O)[C@H](Cc1ccccc1)NC(=O)[C@@H](NC(=O)CNC(=O)[C@H](CCC(=O)O)NC(=O)CCNC(=O)C1(c2ccc(Cl)cc2)CCOCC1)[C@@H](C)O)[C@@H](C)CC)C(=O)N[C@@H](C)C(=O)N[C@@H](CCSC)C(=O)N[C@@H](CC(=O)O)C(=O)N[C@@H](CCCCN)C(=O)N[C@H](C(=O)N[C@@H](Cc1c[nH]cn1)C(=O)N[C@@H](CCC(N)=O)C(=O)N[C@@H](CCC(N)=O)C(=O)N[C@@H](CC(=O)O)C(=O)N[C@@H](Cc1ccccc1)C(=O)N[C@H](C(=O)N[C@@H](CC(N)=O)C(=O)N[C@@H](Cc1c[nH]c2ccccc12)C(=O)N[C@@H](CC(C)C)C(=O)N[C@@H](CC(C)C)C(=O)N[C@@H](C)C(=O)N[C@@H](CCC(N)=O)C(=O)NCC(=O)N1CCC[C@H]1C(=O)N[C@@H](CO)C(=O)N[C@@H](CO)C(=O)NCC(=O)N[C@@H](C)C(=O)N1CCC[C@H]1C(=O)N1CCC[C@H]1C(=O)N1CCC[C@H]1C(=O)N[C@@H](CO)C(=O)N[C@@H](CCCCN)C(N)=O)C(C)C)[C@@H](C)CC` is reported as less than 20% (Glucagon receptor (Mus musculus, UniProt Q61606); cAMP; agonist).
With `CN1CCC[C@H]1c1cccnc1` the inhibition was -8.78% (HTR2B; ligand displacement; 50 µM).
With `COc1cc2c3c(c1OC)-c1c(OC)ccc(Cl)c1CC3N(C)CC2` (racemic) the inhibition was 87% (HTR2B; ligand displacement; radioligand; 10 µM).
The Emax of `COc1cc(C(F)(F)F)c(OC)cc1C1CCCNC1` (stereo not shown) is reported as 84% (HTR2B; G protein activation; agonist; BRET).
The inhibition of `CCOC(=O)Cc1c2c3c(cc(OC)c(OC)c3c3cc(OC)c(OC)cc13)CCN2C` is reported as 6% (5-hydroxytryptamine receptor 2C (HTR2C, Homo sapiens, UniProt P28335); ligand displacement; radioligand; 10 µM).
`c1cncc([C@@H]2CCCN2)c1` gave an inhibition of 69.1% (Neuronal acetylcholine receptor; alpha3/beta4 (Rattus norvegicus, UniProt P04757+P12392); ligand displacement; radioligand; 50 µM).
`Nc1ncnc2c1ncn2[C@@H]1O[C@H](C[C@@H](N)CC[C@H](N)C(=O)O)[C@@H](O)[C@H]1O` has an inhibition of 13.7% (mRNA cap guanine-N(7) methyltransferase (RNMT, Homo sapiens, UniProt O43148); enzyme activity; inhibitor; 12.21 nM).
The inhibition of `COc1cc2c3c(c1OC)-c1c(OC)ccc(O)c1CC3N(C)CC2` (stereo not shown) is reported as 86% (HTR2B; ligand displacement; radioligand; 10 µM).
`CC(C)CC(=O)OC[C@H]1O[C@@](C#N)(c2ccc3c(N)ncnn23)[C@H](O)[C@@H]1O` has an inhibition of 10% (HTR2B; cell-free assay; 20 µM).
